# What was measured:
# Eggerthella lenta = test: Antimicrobial activity against Eubacterium lentum assessed as percent resistant isolates after 48 hrs by agar dilution method; assay type: functional
# Procedure, shortened: (§1)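 CLSI agar dilution on recent Korean clinical anaerobe isolates. Inoculum 10^5 CFU per spot by replicator. Plates incubated in an anaerobic chamber at 37°C for 48 h. For piperacillin plus tazobactam, tazobactam was held constant at 4 μg/ml. Resistance and susceptibility rates derived from MICs.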
# Phocaeicola vulgatus = test: Antimicrobial activity against Bacteroides vulgatus assessed as percent susceptible isolates after 48 hrs by agar dilution method; assay type: functional
# Bacteroides ovatus [1] = test: Antimicrobial activity against Bacteroides ovatus assessed as percent resistant isolates after 48 hrs by agar dilution method; assay type: functional; procedure, shortened: as §1
# Anaerococcus prevotii [2] = test: Antimicrobial activity against Anaerococcus prevotii assessed as percent resistant isolates after 48 hrs by agar dilution method; assay type: functional; procedure, shortened: as §1
# [3] = test system: Bacteroides thetaiotaomicron; test: Antimicrobial activity against Bacteroides thetaiotaomicron after 48 hrs by agar dilution method; assay type: functional
# Procedure, shortened: (§2)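 MICs on clinical anaerobe isolates by the CLSI agar dilution method. Inoculum of 10^5 CFU applied with a Steers replicator. Plates incubated 48 h at 37°C in an anaerobic chamber.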
# Actinomyces naeslundii [4] = test: Antimicrobial activity against Actinomyces naeslundii after 48 hrs by agar dilution method; assay type: functional; procedure, shortened: as §2
# Prevotella bivia [5] = test: Antimicrobial activity against Prevotella bivia after 48 hrs by agar dilution method; assay type: functional
# Procedure, shortened: (§3)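 CLSI agar dilution (M11-A7); inoculum 10^5 CFU applied by replicator; plates incubated anaerobically 48 h at 37°C. For piperacillin-tazobactam, tazobactam held constant at 4 μg/ml.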
# Fusobacterium varium = test: Antimicrobial activity against Fusobacterium varium after 48 hrs by agar dilution method; assay type: functional; procedure, shortened: as §3
# Fusobacterium mortiferum = test: Antimicrobial activity against Fusobacterium mortiferum after 48 hrs by agar dilution method; assay type: functional; procedure, shortened: as §3
# Bacteroides fragilis [6] = test: Antimicrobial activity against Bacteroides fragilis assessed as percent susceptible isolates after 48 hrs by agar dilution method; assay type: functional
# Clostridioides difficile [7] = test: Antimicrobial activity against Clostridium difficile assessed as percent resistant isolates after 48 hrs by agar dilution method; assay type: functional
# Hoylesella oralis [8] = test: Antimicrobial activity against Prevotella oralis assessed as percent resistant isolates after 48 hrs by agar dilution method; assay type: functional; procedure, shortened: as §1
# Prevotella bivia [9] = test: Antimicrobial activity against Prevotella bivia assessed as percent susceptible isolates after 48 hrs by agar dilution method; assay type: functional; procedure, shortened: as §3
# Parvimonas micra = test: Antimicrobial activity against Peptostreptococcus micros assessed as percent susceptible isolates after 48 hrs by agar dilution method; assay type: functional; procedure, shortened: as §1
# Prevotella buccae [10] = test: Antimicrobial activity against Prevotella buccae assessed as percent susceptible isolates after 48 hrs by agar dilution method; assay type: functional, Segatella buccae; procedure, shortened: as §3
# Schaalia meyeri [11] = test: Antimicrobial activity against Actinomyces meyeri assessed as percent resistant isolates after 48 hrs by agar dilution method; assay type: functional; procedure, shortened: as §1
# Actinomyces naeslundii [12] = test: Antimicrobial activity against Actinomyces naeslundii assessed as percent resistant isolates after 48 hrs by agar dilution method; assay type: functional; procedure, shortened: as §1
# Prevotella intermedia [13] = test: Antimicrobial activity against Prevotella intermedia assessed as percent resistant isolates after 48 hrs by agar dilution method; assay type: functional; procedure, shortened: as §1
# Bacteroides caccae [14] = test: Antimicrobial activity against Bacteroides caccae assessed as percent susceptible isolates after 48 hrs by agar dilution method; assay type: functional
# [15] = test system: Bifidobacterium adolescentis; test: Antimicrobial activity against Bifidobacterium adolescentis assessed as percent susceptible isolates after 48 hrs by agar dilution method; assay type: functional
# Fusobacterium nucleatum = test: Antimicrobial activity against Fusobacterium nucleatum after 48 hrs by agar dilution method; assay type: functional; procedure, shortened: as §3
# Schaalia meyeri [16] = test: Antimicrobial activity against Actinomyces meyeri assessed as percent susceptible isolates after 48 hrs by agar dilution method; assay type: functional
# Finegoldia magna [17] = test: Antimicrobial activity against Finegoldia magna after 48 hrs by agar dilution method; assay type: functional; procedure, shortened: as §3
# Anaerococcus prevotii [18] = test: Antimicrobial activity against Anaerococcus prevotii after 48 hrs by agar dilution method; assay type: functional; procedure, shortened: as §2
# Bacteroides caccae [19] = test: Antimicrobial activity against Bacteroides caccae assessed as percent resistant isolates after 48 hrs by agar dilution method; assay type: functional; procedure, shortened: as §1
# Prevotella bivia [20] = test: Antimicrobial activity against Prevotella bivia assessed as percent resistant isolates after 48 hrs by agar dilution method; assay type: functional; procedure, shortened: as §1
# Eubacterium sp. = test: Antimicrobial activity against Eubacterium sp. after 48 hrs by agar dilution method; assay type: functional; procedure, shortened: as §3
# [21] = test system: Parabacteroides distasonis; test: Antimicrobial activity against Bacteroides distasonis assessed as percent susceptible isolates after 48 hrs by agar dilution method; assay type: functional
# [22] = test system: Bifidobacterium adolescentis; test: Antimicrobial activity against Bifidobacterium adolescentis assessed as percent resistant isolates after 48 hrs by agar dilution method; assay type: functional; procedure, shortened: as §1
# [23] = test system: Peptoniphilus asaccharolyticus; test: Antimicrobial activity against Peptoniphilus asaccharolyticus after 48 hrs by agar dilution method; assay type: functional; procedure, shortened: as §3
# [24] = test system: Peptoniphilus asaccharolyticus; test: Antimicrobial activity against Peptoniphilus asaccharolyticus assessed as percent susceptible isolates after 48 hrs by agar dilution method; assay type: functional; procedure, shortened: as §3
# Bacteroides fragilis [25] = test: Antimicrobial activity against Bacteroides fragilis assessed as percent resistant isolates after 48 hrs by agar dilution method; assay type: functional; procedure, shortened: as §1
# Bacteroides caccae [26] = test: Antimicrobial activity against Bacteroides caccae after 48 hrs by agar dilution method; assay type: functional; procedure, shortened: as §2
# [27] = test system: Bacteroides thetaiotaomicron; test: Antimicrobial activity against Bacteroides thetaiotaomicron assessed as percent resistant isolates after 48 hrs by agar dilution method; assay type: functional; procedure, shortened: as §1
# Finegoldia magna [28] = test: Antimicrobial activity against Finegoldia magna assessed as percent resistant isolates after 48 hrs by agar dilution method; assay type: functional; procedure, shortened: as §1
# Clostridioides difficile [29] = test: Antimicrobial activity against Clostridium difficile assessed as percent susceptible isolates after 48 hrs by agar dilution method; assay type: functional
# Schaalia odontolytica = test: Antimicrobial activity against Actinomyces odontolyticus assessed as percent susceptible isolates after 48 hrs by agar dilution method; assay type: functional
# Prevotella intermedia [30] = test: Antimicrobial activity against Prevotella intermedia assessed as percent susceptible isolates after 48 hrs by agar dilution method; assay type: functional; procedure, shortened: as §3
# Bacteroides ovatus [31] = test: Antimicrobial activity against Bacteroides ovatus assessed as percent susceptible isolates after 48 hrs by agar dilution method; assay type: functional
# Finegoldia magna [32] = test: Antimicrobial activity against Finegoldia magna assessed as percent susceptible isolates after 48 hrs by agar dilution method; assay type: functional; procedure, shortened: as §3
# Clostridioides difficile [33] = test: Antimicrobial activity against Clostridium difficile after 48 hrs by agar dilution method; assay type: functional
# [34] = test system: Peptoniphilus asaccharolyticus; test: Antimicrobial activity against Peptoniphilus asaccharolyticus assessed as percent resistant isolates after 48 hrs by agar dilution method; assay type: functional; procedure, shortened: as §1
# Schaalia meyeri [35] = test: Antimicrobial activity against Actinomyces meyeri after 48 hrs by agar dilution method; assay type: functional; procedure, shortened: as §2
# Bifidobacterium sp. = test: Antimicrobial activity against Bifidobacterium sp. assessed as percent resistant isolates after 48 hrs by agar dilution method; assay type: functional; procedure, shortened: as §1
# Actinomyces naeslundii [36] = test: Antimicrobial activity against Actinomyces naeslundii assessed as percent susceptible isolates after 48 hrs by agar dilution method; assay type: functional
# Prevotella buccae [37] = test: Antimicrobial activity against Prevotella buccae after 48 hrs by agar dilution method; assay type: functional; details: Segatella buccae; procedure, shortened: as §3
# Bacteroides fragilis [38] = test: Antimicrobial activity against Bacteroides fragilis after 48 hrs by agar dilution method; assay type: functional; procedure, shortened: as §2
# [39] = test system: Peptostreptococcus anaerobius; test: Antimicrobial activity against Peptostreptococcus anaerobius assessed as percent susceptible isolates after 48 hrs by agar dilution method; assay type: functional; procedure, shortened: as §1
# Hoylesella oralis [40] = test: Antimicrobial activity against Prevotella oralis after 48 hrs by agar dilution method; assay type: functional; procedure, shortened: as §3
# [41] = test system: Bifidobacterium adolescentis; test: Antimicrobial activity against Bifidobacterium adolescentis after 48 hrs by agar dilution method; assay type: functional; procedure, shortened: as §2
smiles,measurement,setting,value
C[C@@H](O)[C@H]1C(=O)N2C(C(=O)O)=C(S[C@@H]3CN[C@H](C(=O)N(C)C)C3)[C@H](C)[C@H]12 [MEROPENEM],Activity,Eggerthella lenta,8%
same,Activity,Phocaeicola vulgatus,98%
same,Activity,Bacteroides ovatus [1],0%
same,Activity,Anaerococcus prevotii [2],0%
same,MIC50,[3],0.25 µg/mL
same,MIC90,[3],2 µg/mL
same,MIC50,Actinomyces naeslundii [4],0.125 µg/mL
same,MIC90,Actinomyces naeslundii [4],2 µg/mL
same,MIC50,Prevotella bivia [5],0.125 µg/mL
same,MIC90,Prevotella bivia [5],0.5 µg/mL
same,MIC,Fusobacterium varium,0.008 µg/mL
same,MIC,Fusobacterium mortiferum,0.008 µg/mL
same,Activity,Bacteroides fragilis [6],92%
same,Activity,Clostridioides difficile [7],0%
same,Activity,Hoylesella oralis [8],0%
same,Activity,Prevotella bivia [9],100%
same,Activity,Parvimonas micra,0%
same,Activity,Prevotella buccae [10],100%
same,Activity,Schaalia meyeri [11],8%
same,Activity,Actinomyces naeslundii [12],8%
same,Activity,Prevotella intermedia [13],0%
same,Activity,Bacteroides caccae [14],98%
same,Activity,[15],92%
same,MIC,Fusobacterium nucleatum,0.008 µg/mL
same,Activity,Schaalia meyeri [16],92%
same,MIC50,Finegoldia magna [17],0.06 µg/mL
same,MIC90,Finegoldia magna [17],0.125 µg/mL
same,MIC50,Anaerococcus prevotii [18],0.06 µg/mL
same,MIC90,Anaerococcus prevotii [18],0.125 µg/mL
same,Activity,Bacteroides caccae [19],0%
same,Activity,Prevotella bivia [20],0%
same,MIC50,Eubacterium sp.,0.125 µg/mL
same,MIC90,Eubacterium sp.,2 µg/mL
same,Activity,[21],98%
same,Activity,[22],0%
same,MIC50,[23],≤ 0.008 µg/mL
same,MIC90,[23],0.03 µg/mL
same,Activity,[24],100%
same,Activity,Bacteroides fragilis [25],3%
same,MIC50,Bacteroides caccae [26],0.25 µg/mL
same,MIC90,Bacteroides caccae [26],2 µg/mL
same,Activity,[27],0%
same,Activity,Finegoldia magna [28],0%
same,Activity,Clostridioides difficile [29],100%
same,Activity,Schaalia odontolytica,92%
same,Activity,Prevotella intermedia [30],100%
same,Activity,Bacteroides ovatus [31],98%
same,Activity,Finegoldia magna [32],100%
same,MIC50,Clostridioides difficile [33],2 µg/mL
same,MIC90,Clostridioides difficile [33],2 µg/mL
same,Activity,[34],0%
same,MIC50,Schaalia meyeri [35],0.125 µg/mL
same,MIC90,Schaalia meyeri [35],2 µg/mL
same,Activity,Bifidobacterium sp.,8%
same,Activity,Actinomyces naeslundii [36],92%
same,MIC50,Prevotella buccae [37],0.125 µg/mL
same,MIC90,Prevotella buccae [37],0.5 µg/mL
same,MIC50,Bacteroides fragilis [38],0.125 µg/mL
same,MIC90,Bacteroides fragilis [38],4 µg/mL
same,Activity,[39],100%
same,MIC50,Hoylesella oralis [40],0.125 µg/mL
same,MIC90,Hoylesella oralis [40],0.5 µg/mL
same,MIC50,[41],0.125 µg/mL
same,MIC90,[41],2 µg/mL

# Source: ChEMBL document CHEMBL1671716, “Antimicrobial susceptibility patterns for recent clinical isolates of anaerobic bacteria in South Korea” (2010)
